Rpn11 block: Rpn11 (PSMD14) deubiquitinase inhibitors, primary screen, biochemical, fluorescence polarization, uHTS | human 26S proteasome, Ub4-pepOG fluorescence polarization; 20S core pre-blocked with epoxomicin | calls only at 20 µM | hit rate 0.59% among 360,000;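 active = inhibition at 20 µM, scaled to each plate's controls, above about 33%, limit read from the data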
TPT1 inh: Candida albicans TPT1 enzyme inhibitors, primary screen, biochemical, fluorescence polarization | inhibition, % at 5 µM | tRNA 2'-phosphotransferase TPT1 (Candida albicans SC5314) | hit rate 0.81% among 300,000 | recombinant caTPT1, FP RNA substrate dephosphorylation;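 active = inhibition above the mean of all tested compounds plus 3 SD, set per screening campaign, cut at about 24% in these data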
IDE act: human IDE activators in live cells, primary screen, fluorescence polarization, HEK cells, FAbeta-B substrate. Insulin-degrading enzyme (Homo sapiens), P14735. FAbeta-B cleavage; 0% vehicle, 100% cell-free pure enzyme wells. activation, % at 5.96 µM. hit rate 0.073% among 340,000;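 active = activation above the mean of all tested compounds plus 3 SD, set per screening campaign, cut at about 17% in these data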
IDE cell inh: human IDE inhibitors in live cells, primary screen, fluorescence polarization, HEK cells, FAbetaB substrate; Insulin-degrading enzyme (Homo sapiens), P14735; FAbetaB cleavage; inhibition, % at 5.59 µM; hit rate 0.41% among 320,000; AID 434962, 2010;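 active = percent inhibition above the average of all tested compounds plus 3 SD, set per screening campaign, cut at about 16% in these data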;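 also: IDE supplied by intact live HEK cells; FP after avidin binding of uncleaved biotin substrate so inhibition keeps polarization high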
CSN inh: inhibitors of CSN-mediated cullin deneddylation, primary screen, biochemical, fluorescence polarization, uHTS. inhibition, % at 12.5 µM. hit rate 0.38% among 360,000. COP9 signalosome complex subunit 5 (Homo sapiens), Q92905. Purified CSN, SCF-Nedd8-OG deneddylation;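 active = pattern-corrected inhibition above about 35%, with an unprinted fluorescence ratio check between 0.5 and 1.5, limit read from the data, passing the limit was not always enough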
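Assay system: purified human Csn5 enzyme expressed in HEK293T cells; Input: 0.24 nM Csn5 enzyme, final concentration; Reagent: 10 nM SCFSkp2-Nedd8OG; Compound dosing: 12.5 µM single point; Times: reaction 90 min, room temperature; Technique: fluorescence polarization readout.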
HNF4A DNA FP: change in binding of human HNF4A to DNA, primary screen, biochemical, fluorescence polarization, FITC-DNA; activity change, % at 10 µM; AID 1224865, 2016; 1 h; hit rate 0.3% among 360,000; in the data active = activity change above about 30%, passing the limit was not always enough
Rpn11 confirm: Rpn11 (PSMD14) deubiquitinase inhibitors, confirmation, biochemical, fluorescence polarization, single concentration; shares compounds with Rpn11 block; purified human 26S proteasome, Ub4-pepOG fluorescence polarization; proteasome pretreated with epoxomicin; inhibition, % at 20 µM; hit rate 29% among 1,900; AID 602318, 2012
MMP-2 counter: MMP-2 enzyme inhibition, confirmation, counter-screen for RPN11 inhibitor project, biochemical, fluorescence, single concentration. hit rate 4% among 1,900. inhibition, % at 20 µM. recombinant MMP-2, FRET peptide cleavage fluorescence. shares compounds with Rpn11 block;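 also: human MMP-2 activated beforehand with APMA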
Thrombin FP: bovine thrombin protease inhibition, confirmation, counter-screen for Rpn11 inhibitor project, biochemical, fluorescence polarization, single concentration; shares compounds with Rpn11 block; bovine thrombin cleavage of Ub4-pepOG; inhibition, % at 20 µM; hit rate 13% among 1,900;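 active = mean inhibition at least 40% at 20 µM, or signal 3 deviations below plate average, so some actives read negative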
Target sequence (P00735 whole entry, looked up): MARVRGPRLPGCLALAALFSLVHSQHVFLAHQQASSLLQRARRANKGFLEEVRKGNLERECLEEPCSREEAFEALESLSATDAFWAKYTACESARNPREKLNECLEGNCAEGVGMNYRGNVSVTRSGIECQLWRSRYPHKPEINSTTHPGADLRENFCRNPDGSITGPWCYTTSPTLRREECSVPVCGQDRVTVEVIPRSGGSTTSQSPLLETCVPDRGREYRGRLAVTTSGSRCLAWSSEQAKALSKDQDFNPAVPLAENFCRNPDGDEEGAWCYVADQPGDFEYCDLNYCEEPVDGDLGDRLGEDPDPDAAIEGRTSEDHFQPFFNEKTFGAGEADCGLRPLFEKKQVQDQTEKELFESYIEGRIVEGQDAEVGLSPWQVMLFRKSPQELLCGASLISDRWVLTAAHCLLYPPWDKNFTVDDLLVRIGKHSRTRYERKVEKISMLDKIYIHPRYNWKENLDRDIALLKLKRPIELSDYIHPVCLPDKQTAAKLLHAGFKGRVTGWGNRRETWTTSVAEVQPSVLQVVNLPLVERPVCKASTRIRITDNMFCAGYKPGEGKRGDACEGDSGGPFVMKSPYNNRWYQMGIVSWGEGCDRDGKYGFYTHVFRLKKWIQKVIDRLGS
Each line names hits and unclear results; the compound was inactive in the other large screens (follow-up assays come after a bar, where shown). Sampled rows, rich in hits. Any-hit rate of the full collection: about 1.7%. Rule as the data show it, unless noted: active = inhibition above about 40%; inactive = the rest.

O=C(C[C@H]1C[C@H](C(=O)N2CCOCC2)[C@@]2(CCC3CCCC3)c3[nH]c4cc(-c5ccco5)ccc4c3CCN2C1=O)NCc1cccc(C(F)(F)F)c1	none (no result: TPT1 inh, IDE cell inh)
COc1cc(/C=C2/C(=N)N3C(SC)=NSC3=NC2=O)ccc1OC(=O)c1ccco1	none
Cn1c(=O)c(NCCc2ccccc2)c2c3c(cccc31)C(=O)c1ccccc1-2	none
COc1cccc(-c2csc3nnc(SCC(=O)c4ccc(NC(C)=O)cc4)n23)c1	Rpn11 block active | Rpn11 confirm inactive | MMP-2 counter inactive | Thrombin FP inactive
COc1ccc2[nH]cc(S(=O)(=O)c3ccc(C(C)C)cc3)c(=O)c2c1	none
Cc1cc2c(cc1S(=O)(=O)NCC(C)c1ccccc1)n(C)c(=O)c(=O)n2C (configuration not stated)	none
Cc1ccc(-c2c(C)c(-c3ccc(F)cc3)nc(N)c2C#N)o1	Rpn11 block active | Rpn11 confirm inactive | MMP-2 counter inactive | Thrombin FP inactive
O=C(C[C@H]1C[C@H](C(=O)N2CCCCC2)[C@@]2(CCc3ccccc3)c3[nH]c4cc(-c5ccco5)ccc4c3CCN2C1=O)NCCC1=CCCCC1	Rpn11 block active (no result: TPT1 inh, IDE cell inh) | Rpn11 confirm inactive | MMP-2 counter inactive | Thrombin FP inactive
O=c1cc(-c2cccc(F)c2)oc2ccccc12	Rpn11 block active (no result: TPT1 inh, IDE cell inh) | Rpn11 confirm inactive | MMP-2 counter inactive | Thrombin FP inactive
O=C(N/N=C/c1cccc([N+](=O)[O-])c1)c1ccc(Br)cc1	Rpn11 block active | Rpn11 confirm inactive | MMP-2 counter 41 | Thrombin FP inactive
Cc1c[nH]c2cccc(OCC(O)CNC(C)(C)C)c12 (configuration not stated)	none
Cc1ccc2nc(NC(=O)c3ccc(-c4nc5ccccc5s4)s3)sc2c1	Rpn11 block active, CSN inh 51.9, HNF4A DNA FP 69.0 | Rpn11 confirm inactive | MMP-2 counter inactive | Thrombin FP inactive
CCOc1cc(/C=N/NC(=O)c2nnn(-c3nonc3N)c2C)ccc1OCc1ccc(F)cc1	none
O=C1CSC(=S)N1N=Cc1c[nH]c2ccc(Br)cc12	Rpn11 block active (no result: TPT1 inh, IDE act, IDE cell inh) | Rpn11 confirm inactive | MMP-2 counter inactive | Thrombin FP inactive
CCNc1nc(Sc2ccc(C)cc2)cc(C(F)(F)F)n1	none
Cc1ccc(-c2ccc(S(=O)(=O)N3CC(C)OC(C)C3)cc2)cc1 (configuration not stated)	Rpn11 block active | Rpn11 confirm inactive | MMP-2 counter inactive | Thrombin FP inactive
Cc1ccccc1CN1C(=O)C(C)Sc2ccc(-c3ccco3)cc21 (configuration not stated)	Rpn11 block active (no result: TPT1 inh, IDE act, IDE cell inh) | Rpn11 confirm 46.4 | MMP-2 counter inactive | Thrombin FP inactive
CCOc1ccc(C(=O)Nc2cccc(C(=O)O)c2)cc1Cl	none
CN1CCCNc2nc3ccccc3nc21	Rpn11 block active | Rpn11 confirm inactive | MMP-2 counter inactive | Thrombin FP inactive
Cc1ccc(C(C)C)c(OCc2nn(CC(=O)c3ccc(Cl)cc3)c3[n+]2CCCCC3)c1	Rpn11 block active | Rpn11 confirm inactive | MMP-2 counter inactive | Thrombin FP inactive
C[C@H](NC(=O)c1ncn2c1c(=O)[nH]c1ccc(Br)cc12)c1ccccc1	Rpn11 block active (no result: TPT1 inh, IDE act, IDE cell inh) | Rpn11 confirm inactive | MMP-2 counter inactive | Thrombin FP inactive
O=C(C[C@H]1C[C@H](C(=O)N2CCCCC2)[C@@]2(CCc3ccccc3)c3[nH]c4cc(-c5ccco5)ccc4c3CCN2C1=O)NCc1cccc(C(F)(F)F)c1	Rpn11 block active (no result: TPT1 inh, IDE cell inh) | Rpn11 confirm inactive | MMP-2 counter inactive | Thrombin FP inactive
COc1cc2c(C#CCO)c(-c3ccc(C#N)cc3)oc(=O)c2cc1OC	Rpn11 block active (no result: TPT1 inh) | Rpn11 confirm inactive | MMP-2 counter inactive | Thrombin FP inactive
N#Cc1c(-c2ccccc2Cl)cc(-c2ccccc2)nc1Br	none
O=C(Nc1cc(F)cc(F)c1)c1ccc(NCCCN2CCCCCC2)c([N+](=O)[O-])c1	none
Cc1ccccc1NC(=O)CSc1nnc2ccc(-c3ccncc3)nn12	none
Brc1ccc(C2=Nn3c(nnc3-c3cccnc3)SC2)s1	Rpn11 block active, CSN inh 94 | Rpn11 confirm inactive | MMP-2 counter inactive | Thrombin FP inactive
Cc1cccc(N2CCN(C(=O)NCc3ccc(F)cc3)CC2)c1C	none
CCOc1ccc(NC(=O)COC(=O)c2n[nH]c3ccccc23)cc1	none (no result: TPT1 inh)
COc1ccc(-c2[nH]c(-c3ccc(C)cc3)nc2SCC(=O)Nc2nccs2)cc1	Rpn11 block active, HNF4A DNA FP 30 | Rpn11 confirm inactive | MMP-2 counter inactive | Thrombin FP inactive
CCc1noc(C)c1C(=O)Nc1nc(-c2ccc(OC)c(OC)c2)cs1	none
CN1CCC(N(C)C(=O)c2sc3cc(F)ccc3c2Cl)CC1	Rpn11 block active, HNF4A DNA FP 100 | Rpn11 confirm inactive | MMP-2 counter inactive | Thrombin FP inactive
COc1ccc(S(=O)(=O)N2CCN(C)CC2)cc1NC(=O)c1ccccc1C	none
COc1cccc(CC(=O)Nc2ccc(S(=O)(=O)Nc3nccs3)cc2)c1	none (no result: TPT1 inh)
Cc1nc(N2CCCCC2)nc(N2CCCCC2)c1C=O	Rpn11 block active | Rpn11 confirm inactive | MMP-2 counter inactive | Thrombin FP inactive

Bioassay records from PubChem.
